According to ChEMBL document CHEMBL4680065, “Pharmacophore-based screening of diamidine small molecule inhibitors for protein arginine methyltransferases” (RSC Med Chem, 2021):
Active and inactive are the calls of the source. The rule behind the calls is not given here.

What was measured:
[1] = molecular target: Protein arginine N-methyltransferase 3 (Homo sapiens, UniProt O60678); experiment: Inhibition of recombinant human His-tagged PRMT3 expressed in Escherichia coli BL21 (DE3) using biotin-labeled SMD1 as substrate incubated for 10 mins in presence of [3H]-SAM cofactor by scintillation proximity assay
How it was run: (§1)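 The inhibitor was serially diluted and added to the enzyme, [3H]-SAM and substrate mixture, and methylated substrate was quantified by scintillation proximity assay. Reactions were held at initial rate, with yield under 10% and substrate near Km. PRMT3, PRMT8 and G9a were His-tagged human proteins, and PRMT7 was GST-tagged, all expressed in E. coli and affinity-purified.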

[2] = molecular target: Protein arginine N-methyltransferase 6 (Homo sapiens, UniProt Q96LA8); experiment: Inhibition of PRMT6 (unknown origin) assessed as residual activity at 10 uM using biotin-labeled SMD1 as substrate incubated for 30 mins in presence of [3H]-SAM cofactor by scintillation proximity assay relative to control
How it was run: (§2)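 Single-point profiling used 10 μM inhibitor added to the enzyme, [3H]-SAM and substrate mixture. Methylated substrate was quantified by scintillation proximity assay. Reactions were held at initial rate, with yield under 10% and substrate near Km. Enzyme, [3H]-SAM and substrate final levels are given in the supplement.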

[3] = molecular target: T1, Protein arginine N-methyltransferase 7 (Homo sapiens) (UniProt Q9NVM4); experiment: Inhibition of recombinant GST-tagged PRMT7 (unknown origin) expressed in Escherichia coli assessed as residual activity at 10 uM using biotin-labeled SMD1 as substrate incubated for 120 mins in presence of [3H]-SAM cofactor by scintillation proximity assay relative to control; how it was run: as §2
T1 sequence (whole entry): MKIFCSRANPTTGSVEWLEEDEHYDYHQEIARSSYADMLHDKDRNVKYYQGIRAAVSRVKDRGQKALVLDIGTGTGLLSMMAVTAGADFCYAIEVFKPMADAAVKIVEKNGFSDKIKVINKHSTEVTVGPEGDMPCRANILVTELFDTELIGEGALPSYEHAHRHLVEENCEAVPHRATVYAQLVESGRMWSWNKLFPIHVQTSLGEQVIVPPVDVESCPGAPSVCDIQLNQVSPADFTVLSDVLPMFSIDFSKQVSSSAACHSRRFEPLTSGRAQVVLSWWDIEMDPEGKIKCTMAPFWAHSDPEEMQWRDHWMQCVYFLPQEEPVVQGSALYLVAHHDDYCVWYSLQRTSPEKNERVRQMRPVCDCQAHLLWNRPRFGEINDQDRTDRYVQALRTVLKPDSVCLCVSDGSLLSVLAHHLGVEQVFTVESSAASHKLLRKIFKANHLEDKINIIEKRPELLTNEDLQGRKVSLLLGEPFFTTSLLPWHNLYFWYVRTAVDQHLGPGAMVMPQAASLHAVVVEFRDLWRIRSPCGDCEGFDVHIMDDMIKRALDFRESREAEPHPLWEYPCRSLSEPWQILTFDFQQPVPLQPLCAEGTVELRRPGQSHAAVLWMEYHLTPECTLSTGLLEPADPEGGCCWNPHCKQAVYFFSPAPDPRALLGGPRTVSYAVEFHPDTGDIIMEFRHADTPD

[4] = molecular target: T2, Histone-lysine N-methyltransferase EHMT2 (Homo sapiens, UniProt Q96KQ7); experiment: Inhibition of recombinant His-tagged human G9a expressed in Escherichia coli BL21 (DE3) using biotin-labeled histone H3-20 peptide as substrate incubated for 30 mins in presence of [3H]-SAM cofactor by scintillation proximity assay; how it was run: as §1
T2 sequence (Q96KQ7 whole entry): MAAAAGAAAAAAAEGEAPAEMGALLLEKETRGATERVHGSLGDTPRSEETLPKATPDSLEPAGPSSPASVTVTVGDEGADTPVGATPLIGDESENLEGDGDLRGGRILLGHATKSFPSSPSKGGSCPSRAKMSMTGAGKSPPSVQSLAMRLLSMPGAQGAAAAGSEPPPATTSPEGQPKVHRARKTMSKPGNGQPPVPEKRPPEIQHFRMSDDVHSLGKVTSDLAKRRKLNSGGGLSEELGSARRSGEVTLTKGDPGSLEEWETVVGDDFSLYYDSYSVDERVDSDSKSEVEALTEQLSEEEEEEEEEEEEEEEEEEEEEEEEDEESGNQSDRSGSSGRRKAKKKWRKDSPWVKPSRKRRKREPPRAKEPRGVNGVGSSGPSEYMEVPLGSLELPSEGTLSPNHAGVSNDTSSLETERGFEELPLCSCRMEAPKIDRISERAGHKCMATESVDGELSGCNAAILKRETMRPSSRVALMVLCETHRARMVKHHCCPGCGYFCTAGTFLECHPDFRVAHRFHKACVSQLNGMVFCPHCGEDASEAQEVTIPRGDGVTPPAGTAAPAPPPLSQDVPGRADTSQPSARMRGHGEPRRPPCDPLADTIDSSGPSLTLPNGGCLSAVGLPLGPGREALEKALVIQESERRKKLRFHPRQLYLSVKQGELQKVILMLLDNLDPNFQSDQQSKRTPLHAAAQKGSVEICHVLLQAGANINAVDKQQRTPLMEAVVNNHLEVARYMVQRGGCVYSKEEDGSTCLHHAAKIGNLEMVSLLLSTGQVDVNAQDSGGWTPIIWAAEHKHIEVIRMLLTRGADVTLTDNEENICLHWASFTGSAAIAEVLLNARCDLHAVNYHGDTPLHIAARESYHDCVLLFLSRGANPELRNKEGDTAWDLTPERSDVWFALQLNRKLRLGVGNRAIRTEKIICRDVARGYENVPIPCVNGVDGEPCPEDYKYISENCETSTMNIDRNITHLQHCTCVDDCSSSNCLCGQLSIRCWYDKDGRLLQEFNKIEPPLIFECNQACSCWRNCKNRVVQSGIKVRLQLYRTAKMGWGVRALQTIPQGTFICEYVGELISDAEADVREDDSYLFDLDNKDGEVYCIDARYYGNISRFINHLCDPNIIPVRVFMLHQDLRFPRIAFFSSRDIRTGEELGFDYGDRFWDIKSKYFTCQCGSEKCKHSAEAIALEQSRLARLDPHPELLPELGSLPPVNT

[5] = molecular target: T3, Protein arginine N-methyltransferase 1 (Homo sapiens, UniProt Q99873); experiment: Non-competitive inhibition of recombinant His-tagged PRMT1 (unknown origin) expressed in Escherichia coli BL21 (DE3) using varying levels of biotin-labeled histone H4-20 as substrate
How it was run: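 His-tagged human PRMT1 was expressed in E. coli BL21(DE3) and Ni-affinity purified. IC50 was measured by SPA at varied SAM or biotinylated H4 peptide (0.3125–4.5 μM), with the other component fixed near its Km (0.5 μM); n = 2.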

[6] = molecular target: T3, Protein arginine N-methyltransferase 1; experiment: Inhibition of PRMT1 in human MEG-01 cells assessed as reduction in RBM15 total asymmetric arginine methylation level at 100 to 200 nM measured after 24 hrs by immunoblotting analysis; assay type: cell-based; conditions: dose 100-200 nM
How it was run: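 MEG01 cells were cultured for 24 h with the inhibitor (100 nM, 200 nM) or with DMSO control. Cell extracts were resolved by SDS-PAGE and immunoblotted with anti-methyl-RBM15 antibody and the pan-asymmetric methylation antibody α-Asym24. Equal loading was checked by Ponceau S staining.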

T3 sequence (Q99873 whole entry, looked up): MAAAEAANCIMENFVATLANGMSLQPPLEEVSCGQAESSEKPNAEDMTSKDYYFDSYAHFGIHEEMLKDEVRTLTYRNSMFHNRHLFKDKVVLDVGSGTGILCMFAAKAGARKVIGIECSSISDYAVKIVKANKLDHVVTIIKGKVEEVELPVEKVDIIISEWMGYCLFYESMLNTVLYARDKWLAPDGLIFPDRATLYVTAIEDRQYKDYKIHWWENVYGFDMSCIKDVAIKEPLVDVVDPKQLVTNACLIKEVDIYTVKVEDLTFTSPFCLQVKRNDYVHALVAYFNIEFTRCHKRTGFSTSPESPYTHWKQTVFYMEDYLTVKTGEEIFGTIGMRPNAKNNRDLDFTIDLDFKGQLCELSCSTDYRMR
Sequence of Protein arginine N-methyltransferase 3 (O60678 whole entry): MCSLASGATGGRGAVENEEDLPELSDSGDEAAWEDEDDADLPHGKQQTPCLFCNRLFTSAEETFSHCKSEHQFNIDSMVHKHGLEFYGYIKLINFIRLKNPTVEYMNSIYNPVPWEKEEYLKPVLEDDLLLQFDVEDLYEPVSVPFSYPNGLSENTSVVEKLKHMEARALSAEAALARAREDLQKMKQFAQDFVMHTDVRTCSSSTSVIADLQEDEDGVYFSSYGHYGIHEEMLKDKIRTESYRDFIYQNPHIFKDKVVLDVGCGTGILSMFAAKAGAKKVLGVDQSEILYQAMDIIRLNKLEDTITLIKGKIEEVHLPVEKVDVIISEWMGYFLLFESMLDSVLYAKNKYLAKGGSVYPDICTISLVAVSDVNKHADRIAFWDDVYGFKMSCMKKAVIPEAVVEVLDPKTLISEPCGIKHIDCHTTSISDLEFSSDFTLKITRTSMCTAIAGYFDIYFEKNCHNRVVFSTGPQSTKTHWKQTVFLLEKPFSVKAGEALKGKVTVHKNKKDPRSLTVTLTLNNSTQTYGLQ
Sequence of Protein arginine N-methyltransferase 6 (Q96LA8 whole entry, looked up): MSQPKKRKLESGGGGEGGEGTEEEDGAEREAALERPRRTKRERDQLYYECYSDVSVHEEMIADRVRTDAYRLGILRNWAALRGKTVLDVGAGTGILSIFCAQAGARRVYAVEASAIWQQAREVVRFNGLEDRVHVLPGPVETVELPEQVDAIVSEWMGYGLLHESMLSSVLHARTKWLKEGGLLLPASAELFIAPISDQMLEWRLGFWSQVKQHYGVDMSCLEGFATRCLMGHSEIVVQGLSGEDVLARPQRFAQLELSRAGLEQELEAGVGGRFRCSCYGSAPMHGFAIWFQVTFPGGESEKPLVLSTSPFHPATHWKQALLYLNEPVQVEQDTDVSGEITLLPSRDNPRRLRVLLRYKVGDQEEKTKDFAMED

SMILES: N=C(N)c1ccc(Nc2ccc(-c3cc4ccc(C(=N)N)cc4[nH]3)cc2)cc1
- IC50 [1]: 3.4 µM
- Activity [2]: 22.9%
- Activity [3]: 32.1%
- IC50 [4]: 3.7 µM
- inhibition [5]: Active
- inhibition [6]: Active
